Screening results (PubChem BioAssay)
M5 PAM: potentiates acetylcholine response at human M5 receptor. P08912. CHO-K1 hM5, Fluo-8 calcium, ACh EC20 PAM; 0% = ACh EC20, 100% = ACh EC100. activation, % at 3 µM. hit rate 0.3% among 360,000. AID 624038;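 active = activation above the run cutoff, the mean activation of all test compounds plus 3 SD, cut at about 18% in these data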
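Assay system: CHO-K1 hM5 cells / Incubation: Fluo-8 loading 80 min at 37 °C plus 30 min room temperature / Technique: Fluo-8 calcium dye fluorescence, kinetic read / Repeats: single replicate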
CHRM5 agonist: CHRM5 agonism in calcium assay; activation, % at 3 µM; CHO-K1 hM5 cells, Fluo-8 calcium fluorescence; 0% DMSO wells, 100% maximal acetylcholine response; hit rate 0.19% among 360,000; AID 624037;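 active = activation above the run's mean over test compounds plus 3 SD, cut at about 23% in these data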;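 note: signal is peak over basal fluorescence ratio across the kinetic read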
CHRM1 PAM: potentiates human M1 receptor response to acetylcholine; P11229; CHO-K1 hM1, Fluo-8 calcium fluorescence, ACh EC20; 0% = ACh EC20, 100% = maximal ACh; activation, % at 3 µM; hit rate 0.088% among 360,000; AID 588819; in the data active = activation above about 19%, passing the limit was not always enough
Target sequence (P11229 whole entry, looked up): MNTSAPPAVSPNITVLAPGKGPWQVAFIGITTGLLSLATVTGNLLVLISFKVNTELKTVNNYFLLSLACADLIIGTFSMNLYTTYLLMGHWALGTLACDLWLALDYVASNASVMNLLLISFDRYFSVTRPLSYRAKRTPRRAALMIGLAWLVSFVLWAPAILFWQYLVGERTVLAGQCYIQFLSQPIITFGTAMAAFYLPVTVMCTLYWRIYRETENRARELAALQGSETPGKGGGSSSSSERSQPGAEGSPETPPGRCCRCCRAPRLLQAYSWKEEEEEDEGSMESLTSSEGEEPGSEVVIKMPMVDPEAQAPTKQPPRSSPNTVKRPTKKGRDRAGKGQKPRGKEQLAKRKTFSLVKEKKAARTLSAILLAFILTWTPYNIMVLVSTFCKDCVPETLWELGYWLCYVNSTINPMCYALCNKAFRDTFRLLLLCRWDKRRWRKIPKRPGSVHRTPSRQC
M5 antag: blocks acetylcholine activation of human M5 receptor | P08912 | CHO-hM5 cells, Fluo-8 calcium fluorescence, ACh EC80 | inhibition, % at 3 µM | hit rate 0.59% among 360,000;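 active = inhibition above a per-plate cutoff, the mean of that plate's test compounds plus 3 SD, cut at about 27% in these data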;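 note: 0% = acetylcholine EC80 with DMSO and 100% = DMSO without agonist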
M1 ag: agonists of human M1 muscarinic receptor; CHO-K1 hM1, Fluo-8 calcium fluorescence, agonist mode; 0% DMSO, 100% acetylcholine EC100; hit rate 0.33% among 360,000; activation, % at 3 µM; P11229;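 active = activation above the run's mean compound activation plus 3 SD, cut at about 16% in these data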;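 note: peak over basal fluorescence ratio within a 140 s kinetic read after compound addition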
M1 antag: human CHRM1 antagonism. inhibition, % at 3 µM. AID 588852. CHO-K1 hM1, Fluo-8 calcium fluorescence, ACh EC80 antagonist. hit rate 1.3% among 360,000;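 active = percent inhibition above its own plate's cutoff, namely the mean of that plate's compound wells plus 3 SD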;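 note: peak over basal fluorescence ratio during 140 s after agonist addition; 0% = ACh EC80 plus DMSO and 100% = DMSO alone without agonist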
The depositor's hits bear a star. Sampled rows, rich in hits. Any-hit rate of the full collection: about 2.2%.

Screening COc1ccc(NS(=O)(=O)c2ccc(C(=O)N(C)Cc3ccc(C)o3)cc2)cc1 returned M5 PAM -4, CHRM5 agonist 28*, CHRM1 PAM 4, M5 antag -2, M1 ag 20* and M1 antag -1.
Screening Cc1ccc(NC(=O)C2=CC(c3ccc(C)cc3)=NS(=O)(=O)N2C)cc1 returned M5 PAM -23, CHRM5 agonist 9, CHRM1 PAM -23, M5 antag 26, M1 ag 4 and M1 antag 36*.
For O=C(CCC(=O)N1CCN(c2ccc(Cl)c(Cl)c2)CC1)c1ccccc1 the results were M5 PAM -15, CHRM5 agonist 3, CHRM1 PAM -19, M5 antag 27*, M1 ag 0 and M1 antag 44*.
For O=c1[nH][nH]c2cc([N+](=O)[O-])ccc12 the results were M5 PAM 1, CHRM5 agonist 7, CHRM1 PAM 12, M5 antag -7, M1 ag -1 and M1 antag -22.
`COc1ccc(S(=O)(=O)NC(=O)C2(C)CCN2C(=O)C2(c3ccc(Cl)cc3)CCC2)cc1` (configuration not stated) gave M5 PAM 1, CHRM5 agonist 1, CHRM1 PAM 2, M5 antag 4, M1 ag -2 and M1 antag -4.
For CCCN1C(=O)/C(=C/c2c(N3CCNC(=O)C3CC(=O)OCC)nc3c(C)cccn3c2=O)SC1=S (configuration not stated) the results were M5 PAM -24, CHRM5 agonist 25*, CHRM1 PAM -17, M5 antag 22, M1 ag 13 and M1 antag 39*.
For Cc1cc(NC(=O)CSCC(=O)NCc2cccc(C(F)(F)F)c2)no1 the results were M5 PAM -5, CHRM5 agonist 1, CHRM1 PAM 2, M5 antag -1, M1 ag -1 and M1 antag -12.
CCc1ccc(/C=C2\SC(=S)N(CCCC(=O)N3CCN(C)CC3)C2=O)cc1 was read as M5 PAM -11, CHRM5 agonist 1, CHRM1 PAM -14, M5 antag 12, M1 ag -5 and M1 antag 26.
Screening COc1ccccc1CNC(=O)CN(C)S(=O)(=O)c1cccc2cccnc12 returned M5 PAM 2, CHRM5 agonist 0, CHRM1 PAM 14, M5 antag 12, M1 ag -1 and M1 antag -14.
Cc1cccc(Cn2c(C)nc3c(N)c(C)c(C)cc32)c1 was read as M5 PAM -13, CHRM5 agonist -4, CHRM1 PAM 1, M5 antag 24, M1 ag -8 and M1 antag 10.
Screening CN(CCOc1ccccc1)Cc1ccccc1 returned M5 PAM 0, CHRM5 agonist -4, CHRM1 PAM -4, M5 antag -6, M1 ag -9 and M1 antag 6.
Cc1ccccc1NS(=O)(=O)c1nnc(NC(=O)C(C)C)s1 was read as M5 PAM 4, CHRM5 agonist -2, CHRM1 PAM -9, M5 antag -1, M1 ag -5 and M1 antag 18.
`CCOC(=O)c1sc(=S)n(-c2ccccc2)c1N(C(C)=O)C(C)=O` gave M5 PAM 0, CHRM5 agonist -1, CHRM1 PAM 10, M5 antag 2, M1 ag -10 and M1 antag -2.
For CC(C)c1ccc2c(c1)C1(NN=C(c3ccccc3)S1)C(=O)N2 (configuration not stated) the results were M5 PAM -11, CHRM5 agonist -2, CHRM1 PAM -11, M5 antag 4, M1 ag -5 and M1 antag 30*.
`CC1CCN(CCCCOc2ccccc2[N+](=O)[O-])CC1` gave M5 PAM -4, CHRM5 agonist -7, CHRM1 PAM -5, M5 antag -6, M1 ag -15 and M1 antag -3.
